# ABCB6 inh MLPCN: blocks the human ABCB6 transporter; Q9NP58; K562-ABCB6 porphyrin accumulation, flow cytometry, 1 h; stronger effect = lower value; fluorescence ratio to DMSO, % at 10 µM; 360,000 compounds, 0.19% hits; AID 602162;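 active means fluorescence ratio to DMSO below 75%, the collection mean minus 3 SD; inconclusive means too few cells collected in the well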;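 further: signal is porphyrin accumulated inside mitochondria; 100% equals median channel fluorescence of DMSO control wells; lower ratio means ABCB6 inhibition with less porphyrin fluorescence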
# V-ATPase pHluor: alters yeast V-ATPase proton transport; AID 504577; 350,000 compounds, 0.37% hits; response, % at 10 µM; S. cerevisiae, pHLuorin cytosolic pH fluorescence; in the data active means response mostly above about 7.3%, no sharp cut-off; inactive means mostly below about 5.4%; further: actives read high
# KCC2 mod: KCC2 (human) Cl- transport modulation; AID 1456; B-score of Tl+ flux slope (higher = more flux/activation; lower = inhibition) at 10 µM; 190,000 compounds, 2.2% hits; KCC2 cells, thallium flux FluoZin-2 fluorescence; Q9H2X9;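 active means thallium flux slope and its plate-corrected score both differing from the plate sample mean at a set confidence after two filtering rounds, in either direction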;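 further: slope of fluorescence scaled to starting intensity during 10 to 20 s after thallium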
# pCIP destab: lowers stability of the mouse p/CIP coactivator protein | F442A p/CIP-EGFP cells, EGFP fluorescence, 16 h | Q05BA5 | 290,000 compounds, 0.01% hits | decrease of EGFP signal, % at 10 µM | AID 1984;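 active means EGFP signal decrease of at least 30% at 10 µM or well 3 SD below plate mean, unless failing retest; inactive means the rest, including hits failing retest or dose response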
# Dynein cargo inh: dynein cargo transport inhibition | 3617.4 mouse cells, GR-EGFP nuclear translocation imaging; test concentration mostly 20 µM; stimulated with dexamethasone, 1 µM; stronger effect = lower value | z-score, hits read low | 220,000 compounds, 0.47% hits | AID 1381;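 active means plate z-score of nuclear minus cytoplasmic receptor signal below a set negative limit, without overly bright fluorescence or cell loss, cut at about -3.5 in these data, passing the limit was not always enough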;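 further: z-score of nuclear minus cytoplasmic ring GR-EGFP intensity difference per well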
#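 Buffer or medium: Induction medium lacking tetracycline, stripped serum | Also added: Dexamethasone agonist, 1.0 µM final, for 30 min | Timing: 48 h induction, 1 h compound, 30 min dex at 37 °C | Detection: Formaldehyde fixation, Hoechst nuclear stain, 10x automated fluorescence imaging | Measure: Nuclear versus cytoplasmic GR-EGFP signal, averaged per well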
# KCC2 secondary: KCC2 (human) modulation, secondary assay; AID 1713; 3,700 compounds, 15% hits; HEK293-KCC2, thallium flux, FluoZin2 fluorescence; stronger effect = higher value; shares compounds with KCC2 mod; normalised thallium flux (F/F0 slope) at 10 µM;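 active means thallium flux slope above the same plate's solvent-only control mean plus 3 SD; inconclusive means the two replicate wells disagree; inactive means no significant difference from solvent-only control wells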
# KCC2 bumet counter: thallium flux despite bumetanide block in KCC2 cells, secondary assay 3; shares compounds with KCC2 mod; HEK293-KCC2 + bumetanide/ouabain, thallium flux FluoZin2; stronger effect = higher value; normalized thallium flux at 10 µM; 3,700 compounds, 49% hits; AID 1714;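 active means thallium entry rate above the same plate's blocked-transporter control wells by more than 3 SD; inconclusive means the two repeat wells disagree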;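 further: raw slope of fluorescence over initial fluorescence between 10 and 20 s after thallium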
# KCC2 sec2: KCC2 (human) modulation, second secondary assay; 3,700 compounds, 23% hits; normalized thallium flux at 10 µM; shares compounds with KCC2 mod; HEK293-KCC2, thallium flux FluoZin2 fluorescence; actives lie on both sides; F/F0 rise rate, 10–20 s post-thallium; AID 1715;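 active means thallium flux slope more than 3 SD above or below the plate's solvent-only control mean, mostly below; inconclusive means the two repeat wells disagreed; inactive means no significant shift from solvent-only controls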;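 further: raw slope with 0.1% DMSO as baseline and bumetanide as block control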
# HEK293 Tl flux: acts in parental HEK cells, KCC2 counter-screen; thallium flux rate (normalised fluorescence) at 10 µM; shares compounds with KCC2 mod; 3,700 compounds, 46% hits; AID 1716; HEK293 parental cells, thallium flux FluoZin2, ouabain; baseline-ratio fluorescence slope, 10–20 s after thallium;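 active means thallium flux rate significantly above the same plate's solvent-only control wells, beyond their mean plus 3 SD; inconclusive means the two replicate wells gave conflicting results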
# KCC2 ouabain: modulates human KCC2 on retest with ouabain; HEK293-KCC2, thallium flux FluoZin2 fluorescence; bidirectional: low = inhibitor, high = activator; shares compounds with KCC2 mod; AID 1717; raw Tl+ flux slope (below DMSO = inhibition, above = activation) at 10 µM; 3,700 compounds, 48% hits;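 active means thallium flux slope beyond 3 SD from same-plate DMSO control mean in most replicates, usually higher, sometimes lower; inconclusive means repeat tests gave conflicting results; inactive means no significant difference from controls in most replicates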;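 further: slope of initial-normalized fluorescence between seconds 10 and 20 after thallium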
# HEK counter2: acts in parental HEK cells, second KCC2 counter-screen; HEK293 parental, thallium flux FluoZin-2 fluorescence slope; thallium flux slope at 10 µM; AID 1718; 3,700 compounds, 33% hits; shares compounds with KCC2 mod;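 active means thallium flux slope above the same plate's solvent-control mean plus 3 SD in both duplicate wells; inconclusive means duplicate wells that disagreed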;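 further: run without ouabain in cells lacking the KCC2 cotransporter; slope of fluorescence scaled to its starting value between 10 and 20 s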
# V-ATPase pH SP: yeast V-ATPase proton transport regulation; shares compounds with V-ATPase pHluor; S. cerevisiae pHLuorin cytosolic pH; response, % at 10 µM; 980 compounds, 2% hits; in the data active means response above about 24%;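 further: plate controls were vehicle wells for no effect and positive control wells for full effect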
# ABCB6 blocker 1: inhibitors of human ABC transporter ABCB6; shares compounds with ABCB6 inh MLPCN; K562-ABCB6 porphyrin accumulation, flow cytometry, 1 h; stronger effect = lower value; 700 tested, under 10 active; ratio response (% of DMSO), % at 10 µM; AID 602430;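 active means repeat-averaged ratio response below 75% of DMSO, the collection mean minus 3 SD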;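 further: median porphyrin fluorescence at 575 nm with 488 nm excitation from mitochondria; lower ratio means less porphyrin signal so ABCB6 inhibition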
# * hit, by the source's call; ? = inconclusive; . = no result given. Many of the other results were omitted from the sample, so hits are more common in it than they were.
SMILES,ABCB6 inh MLPCN,V-ATPase pHluor,KCC2 mod,pCIP destab,Dynein cargo inh,others
COc1cccc(N2C(=O)CC(=O)NC2=O)c1,71*,3,.,-6,1.6,ABCB6 blocker 1=102
N[C@@H]1C[C@H]1c1ccccc1,99,4,.,.,.,
CC(C)NC(C)Cc1ccc(I)cc1 (stereo unspecified),104,0,.,.,.,
O=c1[nH]c(=S)[nH]c(O)c1N=Nc1ccc(OC(F)F)cc1,97,3,42*,-12,-0.1,KCC2 secondary=?;KCC2 bumet counter=0.073*;KCC2 sec2=0.035;HEK293 Tl flux=0.011*;KCC2 ouabain=0.069*;HEK counter2=0.011
O=c1[nH]c(=O)n(Cc2ccccc2)c(O)c1C=Nc1ccc(CN2CCOCC2)cc1,94,0,-0.67,-4,2,
Nc1ccccc1C(=O)OCC(=O)N1CCc2ccccc21,77,0,.,-3,2.3,KCC2 secondary=0.0062;KCC2 bumet counter=?;KCC2 sec2=0.03;HEK293 Tl flux=?;KCC2 ouabain=0.013*;HEK counter2=0.011
CCC1([N+](=O)[O-])COP(N)(=O)OC1 (stereo unspecified),94,-2,.,.,.,
CCC(=O)c1cn(Cc2ccccc2)c2ccccc12,97,-1,-0.63,-12,0.0025,
CCOC(=O)C(O)(c1ccc(NC(=O)NC)cc1)C(F)(F)F (stereo unspecified),98,-2,0.12,-1,0.61,
CCCCNC(=O)Nc1ccc(C(O)(C(=O)OCC)C(F)(F)F)cc1 (stereo unspecified),102,-1,-4.7*,-12,-0.77,KCC2 secondary=0.0078;KCC2 bumet counter=0.0069;KCC2 sec2=0.032;HEK293 Tl flux=?;KCC2 ouabain=0.022;HEK counter2=0.0099
COP(=S)(OC)SCN1C(=O)c2ccccc2C1=O,94,1,0.9,-10,-0.076,
Cc1cccc(C(=O)Nc2ccc(Cl)cc2C(=O)c2ccccc2)c1,106,9.0*,.,-3,1.1,V-ATPase pH SP=-1
CCCCCCn1c(=O)c(C(=O)Nc2c(C)n(C)n(-c3ccccc3)c2=O)c(O)c2ccccc21,91,11*,-2.3,-14,-0.15,V-ATPase pH SP=2
O=C(O)CCn1cc(C=C2C(=O)NC(=O)NC2=O)c(-c2ccc(Br)cc2)n1,102,-2,0.008,1,0.43,
Cc1c(/C=C2/CC3C4CC=C5CC(O)CCC5(C)C4CCC3(C)C2=O)cnn1C (stereo unspecified),.,.,0.5,.,0.4,
Cc1nonc1OCCNc1ccc([N+](=O)[O-])c2cccnc12,72*,-1,-0.91,-4,-0.83,ABCB6 blocker 1=112
Cc1[nH]c2ccccc2c1C(=O)C(=O)N1CC2CC(C1)c1cccc(=O)n1C2 (stereo unspecified),95,9.1*,0.95,-1,0.014,V-ATPase pH SP=-1
O=C(O)CCn1cc(C=C2C(=O)NC(=S)NC2=O)c(-c2cccc(Cl)c2)n1,95,8.0*,0.018,-20,0.15,V-ATPase pH SP=-1
COc1cccc(C(c2nnnn2Cc2ccccc2)N2CCC(n3c(=O)[nH]c4ccccc43)CC2)c1OC (stereo unspecified),74*,.,.,.,.,ABCB6 blocker 1=96
CN(C)CCOC(=O)c1cn(Cc2ccccc2)c2ccccc12,7.0*,-1,.,-4,-0.42,ABCB6 blocker 1=95
O=c1c(C=NCCN2CCNCC2)c(O)n(C2CCCCC2)c(=O)n1C1CCCCC1,108,-5,0.54,-5,-2.9,
COc1ccc(C(C)=O)cc1Cc1c(O)[nH]c(=S)[nH]c1=O,65*,-2,.,-9,.,ABCB6 blocker 1=102
COc1ccc(N=Nc2c(O)[nH]c(=S)[nH]c2=O)cc1,101,-2,-0.012,-6,-1.1,
CCCCn1c(O)c(C=NCCCn2ccnc2)c(=O)[nH]c1=O,100,0,1,9,3,
CN1C(=O)/C(=C\c2ccc(Br)s2)C(=O)NC1=S,102,21*,.,-4,.,V-ATPase pH SP=97*
SMILES,ABCB6 inh MLPCN,V-ATPase pHluor,KCC2 mod,pCIP destab,Dynein cargo inh,others
CCCCNC(=O)Nc1ccc(C(O)(C(=O)OC)C(F)(F)F)cc1 (stereo unspecified),99,-2,.,-16,0.4,
CC(C)CCCn1c(O)c(/C=C2/C=CC=N2)c(=O)[nH]c1=O,70*,-1,0.21,-14,-0.5,ABCB6 blocker 1=102
CCC1CN1P(=O)(N1CCCC1)N1CC1CC (stereo unspecified),105,0,.,.,.,
CC1CN(C)C(C)(C)CC1(O)c1ccccc1 (stereo unspecified),94,0,.,-10,-0.59,
CN1CCN(Cc2nc3ccccc3n2C)CC1,100,1,6.9*,-5,-0.78,KCC2 secondary=0.0061;KCC2 bumet counter=0.0047;KCC2 sec2=?;HEK293 Tl flux=0.0079;KCC2 ouabain=?;HEK counter2=0.011
CCOc1ccc(C(C)=O)cc1Cc1c(O)[nH]c(=S)[nH]c1=O,102,-2,.,-1,.,
C[N+](C)(C)CC(=O)Nc1ccc(Cl)cc1C(=O)c1ccccc1,97,3,0.22,-7,-0.59,

# Assay outcomes (PubChem)
